In ChEMBL document CHEMBL5113395, “Azetidin-2-one-based small molecules as dual hHDAC6/HDAC8 inhibitors: Investigation of their mechanism of action and impact of dual inhibition profile on cell viability” (Eur J Med Chem, 2022):
Active and inactive are the calls of the source. The rule behind the calls is not given here.

Key:
[1] = target: T1, Protein deacetylase HDAC6 (Homo sapiens, UniProt Q9UBN7); assay: Inhibition of recombinant human full length N-terminal GST-tagged HDAC6 expressed in Sf9 cells using ZMAL (Z-(Ac)Lys-AMC as substrate measured after 90 mins by fluorescence plate reader analysis
T1 sequence (Q9UBN7 whole entry): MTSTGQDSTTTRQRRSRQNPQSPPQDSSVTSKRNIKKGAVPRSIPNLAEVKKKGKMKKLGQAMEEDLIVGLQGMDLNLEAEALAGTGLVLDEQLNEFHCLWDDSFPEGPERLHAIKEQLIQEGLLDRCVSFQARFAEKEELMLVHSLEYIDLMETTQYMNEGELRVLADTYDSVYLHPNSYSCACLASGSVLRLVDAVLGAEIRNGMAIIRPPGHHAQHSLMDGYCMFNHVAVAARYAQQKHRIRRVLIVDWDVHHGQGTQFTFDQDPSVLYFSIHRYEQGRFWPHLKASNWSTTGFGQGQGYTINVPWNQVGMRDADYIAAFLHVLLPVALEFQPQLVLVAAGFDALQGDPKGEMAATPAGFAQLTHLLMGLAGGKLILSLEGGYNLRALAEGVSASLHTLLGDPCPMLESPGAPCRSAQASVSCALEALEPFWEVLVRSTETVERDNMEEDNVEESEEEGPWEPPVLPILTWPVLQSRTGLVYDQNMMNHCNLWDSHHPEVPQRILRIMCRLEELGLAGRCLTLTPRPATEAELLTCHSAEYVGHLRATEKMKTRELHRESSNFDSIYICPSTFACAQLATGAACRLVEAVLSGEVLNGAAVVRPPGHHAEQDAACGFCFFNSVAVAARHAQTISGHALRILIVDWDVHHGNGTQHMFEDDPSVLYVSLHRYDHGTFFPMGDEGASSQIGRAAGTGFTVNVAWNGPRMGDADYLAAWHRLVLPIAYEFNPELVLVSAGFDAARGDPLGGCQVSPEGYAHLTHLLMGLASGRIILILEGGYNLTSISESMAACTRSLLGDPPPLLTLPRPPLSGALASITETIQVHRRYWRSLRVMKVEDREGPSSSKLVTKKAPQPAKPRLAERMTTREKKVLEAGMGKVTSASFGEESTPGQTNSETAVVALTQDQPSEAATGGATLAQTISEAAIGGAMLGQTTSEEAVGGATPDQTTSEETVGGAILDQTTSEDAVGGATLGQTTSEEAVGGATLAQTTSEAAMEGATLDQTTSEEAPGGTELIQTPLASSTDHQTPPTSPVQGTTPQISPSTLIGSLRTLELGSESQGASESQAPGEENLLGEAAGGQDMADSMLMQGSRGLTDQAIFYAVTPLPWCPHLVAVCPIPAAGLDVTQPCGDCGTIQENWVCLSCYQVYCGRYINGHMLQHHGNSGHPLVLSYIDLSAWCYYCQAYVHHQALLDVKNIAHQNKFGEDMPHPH

[2] = target: T2, Histone deacetylase 1 (Homo sapiens, UniProt Q13547); assay: Inhibition of recombinant human full length C-terminal FLAG/His-tagged HDAC1 expressed in Sf9 insect cells using ZMAL (Z-(Ac)Lys-AMC as substrate at 50 uM measured after 90 mins by fluorescence plate reader analysis relative to control
T2 sequence (Q13547 whole entry): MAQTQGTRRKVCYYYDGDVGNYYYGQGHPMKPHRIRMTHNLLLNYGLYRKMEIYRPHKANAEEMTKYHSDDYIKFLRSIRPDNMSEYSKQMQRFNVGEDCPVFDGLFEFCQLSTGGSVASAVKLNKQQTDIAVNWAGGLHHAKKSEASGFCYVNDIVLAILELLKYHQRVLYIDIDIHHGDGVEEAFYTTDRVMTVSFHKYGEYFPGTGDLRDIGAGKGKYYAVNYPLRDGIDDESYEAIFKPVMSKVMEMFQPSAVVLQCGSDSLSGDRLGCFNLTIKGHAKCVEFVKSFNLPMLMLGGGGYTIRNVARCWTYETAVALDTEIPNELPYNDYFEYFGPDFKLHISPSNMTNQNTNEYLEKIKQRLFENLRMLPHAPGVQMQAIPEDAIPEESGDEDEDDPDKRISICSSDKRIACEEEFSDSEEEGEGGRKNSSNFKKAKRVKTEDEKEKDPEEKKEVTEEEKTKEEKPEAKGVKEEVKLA

[3] = target: T2, Histone deacetylase 1; assay: Inhibition of recombinant human full length C-terminal FLAG/His-tagged HDAC1 expressed in Sf9 insect cells using ZMAL (Z-(Ac)Lys-AMC as substrate at 10 uM measured after 90 mins by fluorescence plate reader analysis relative to control
[4] = target: T2, Histone deacetylase 1; assay: Inhibition of recombinant human full length C-terminal FLAG/His-tagged HDAC1 expressed in Sf9 insect cells using ZMAL (Z-(Ac)Lys-AMC as substrate at 1 uM measured after 90 mins by fluorescence plate reader analysis relative to control
[5] = tested on: HCT-116; assay: Antiproliferation activity against human HCT-116 cells assessed as reduction in cell viability at 5 to 50 uM measured after 48 hrs by MTT assay; type: functional, cell-based; details: dose 5-50 µM
Method in brief: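 HCT116 cells in DMEM with 10% heat-inactivated FBS were seeded at 3×10^4 cells/well and treated in triplicate at 1, 5, 10 and 50 µM for 24 and 48 h. MTT at 0.5 mg/mL was added for 3 h, formazan was dissolved in DMSO, and absorbance was read at 570 nm.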

[6] = tested on: U-937; assay: Antiproliferation activity against human U-937 cells assessed as reduction in cell viability at 5 to 50 uM measured after 48 hrs by CCK-8 assay; type: functional, cell-based; details: dose 5-50 µM
Method in brief: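 U937 cells were exposed in triplicate to 1, 5, 10 and 50 µM for 24 and 48 h. CCK-8 (WST-8) reagent was then added, with 3 h further incubation at 37 °C, and absorbance was read at 450 nm to give viability.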

[7] = target: T2, Histone deacetylase 1; assay: Inhibition of recombinant human full length C-terminal FLAG/His-tagged HDAC1 expressed in Sf9 insect cells using ZMAL (Z-(Ac)Lys-AMC as substrate measured after 90 mins by fluorescence plate reader analysis
[8] = Cytotoxicity against mouse NIH3T3 cells assessed as inhibition of cell growth by neutral red uptake assay
[9] = target: T3, Histone deacetylase 8 (Homo sapiens) (UniProt Q9BY41); assay: Inhibition of recombinant human HDAC8 using FLUOR DE LYS as substrate preincubated for 15 mins followed by substrate addition at 50 uM measured after 1 hrs by fluorescence plate reader analysis relative to control; details: time 75.0 min
T3 sequence (whole entry): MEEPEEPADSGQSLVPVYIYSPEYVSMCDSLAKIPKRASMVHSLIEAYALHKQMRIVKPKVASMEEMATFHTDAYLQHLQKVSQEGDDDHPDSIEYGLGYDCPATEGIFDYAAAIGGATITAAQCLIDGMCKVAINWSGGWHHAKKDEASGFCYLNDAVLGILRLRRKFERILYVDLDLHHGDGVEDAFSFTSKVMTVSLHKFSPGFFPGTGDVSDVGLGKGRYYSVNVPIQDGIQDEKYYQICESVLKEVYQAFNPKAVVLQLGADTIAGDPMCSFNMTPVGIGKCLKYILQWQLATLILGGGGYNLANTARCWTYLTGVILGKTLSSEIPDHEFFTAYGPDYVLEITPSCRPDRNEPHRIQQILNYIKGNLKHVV
Method in brief: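 Kit recombinant human HDAC8 (0.45 U/reaction) was preincubated 15 min with compound (0.5% DMSO; DMSO-only control). Fluor de Lys substrate was then added at 50 µM final and the reaction ran 1 h at 30 °C. It was quenched with 2 µM TSA in Developer II for a further 1 h at 30 °C, and fluorescence read at ex 370/em 450 nm. IC50 came from nonlinear dose–response fitting.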

[10] = target: T4, Protein deacetylase HDAC6 (Homo sapiens) (UniProt Q9UBN7); assay: Inhibition of recombinant human full length N-terminal GST-tagged HDAC6 expressed in Sf9 cells using ZMAL (Z-(Ac)Lys-AMC as substrate at 50 uM measured after 90 mins by fluorescence plate reader analysis relative to control
T4 sequence (whole entry): T1 sequence (Q9UBN7 whole entry)

[11] = target: T4, Protein deacetylase HDAC6 (Homo sapiens); assay: Inhibition of recombinant human full length N-terminal GST-tagged HDAC6 expressed in Sf9 cells using ZMAL (Z-(Ac)Lys-AMC as substrate at 10 uM measured after 90 mins by fluorescence plate reader analysis relative to control
[12] = target: T4, Protein deacetylase HDAC6 (Homo sapiens); assay: Inhibition of recombinant human full length N-terminal GST-tagged HDAC6 expressed in Sf9 cells using ZMAL (Z-(Ac)Lys-AMC as substrate at 1 uM measured after 90 mins by fluorescence plate reader analysis relative to control

| IC50 [1] [µM] | inhibition [2] [%] | inhibition [3] [%] | inhibition [4] [%] | IC50 [7] [µM] | SMILES | also measured |
| --- | --- | --- | --- | --- | --- | --- |
| 0.168 | 97.3 | 93.4 | 61 | – | O=C(/C=C/c1ccc(C(=O)N2CCC(N3C(=O)[C@H](c4ccccc4)[C@H]3c3ccccc3)CC2)cc1)NO (racemic) | – |
| – | – | – | – | – | O=C(CCCCCCC(=O)Nc1ccccc1)NO | Activity [5]: Active; Activity [6]: Active |
| 0.13 | 100 | 90.1 | 49.7 | – | O=C(NO)c1ccc(/C=C/C(=O)N2CCC(N3C(=O)[C@H](c4ccccc4)[C@H]3c3ccccc3)CC2)cc1 (racemic) | – |
| – | – | – | – | – | COc1ccc(Cn2ccc3ccc(C(=O)NO)cc32)cc1 | Activity [5]: Active; Activity [6]: Active |
| 0.399 | – | – | – | 3.1 | Cc1cccc(C2CC(=O)N2C2CCN(C(=O)NCc3ccc(C(=O)NO)cc3)CC2)c1 (racemic) | CC50 [8]: 100 µM |
| 0.121 | – | – | – | 5.14 | O=C(NO)c1ccc(CC(=O)N2CCC(N3C(=O)[C@H](c4ccccc4)[C@H]3c3ccccc3)CC2)cc1 (racemic) | CC50 [8]: 48 µM |
| 0.27 | – | – | – | 15.1 | O=C(NO)c1ccc(CNC(=O)N2CCC(N3C(=O)CC3c3cccc(Cl)c3)CC2)cc1 (racemic) | – |
| 0.0185 | – | – | – | 4.1 | O=C(NO)c1ccc(COC(=O)N2CCC(N3CC(c4ccccc4)(c4ccccc4)C3=O)CC2)cc1 | inhibition [9]: 13%; CC50 [8]: 80 µM |
| – | 89.5 | 66.4 | 22.3 | – | O=C(CCc1ccc(C(=O)N2CCC(N3C(=O)[C@H](c4ccccc4)[C@H]3c3ccccc3)CC2)cc1)NO (racemic) | inhibition [10]: 98.4%; inhibition [11]: 85.7%; inhibition [12]: 35.9% |
| – | 82.7 | 53.3 | 23.6 | – | O=C(Cc1ccc(NC(=O)N2CCC(N3C(=O)[C@H](c4ccccc4)[C@H]3c3ccccc3)CC2)cc1)NO (racemic) | inhibition [10]: 103%; inhibition [11]: 94.2%; inhibition [12]: 60.2% |
| – | 83.6 | 48.7 | 17.2 | – | O=C(NO)c1ccc(CCC(=O)N2CCC(N3C(=O)[C@H](c4ccccc4)[C@H]3c3ccccc3)CC2)cc1 (racemic) | inhibition [10]: 102%; inhibition [11]: 97.1%; inhibition [12]: 69.7% |
| 0.203 | – | – | – | 1.27 | O=C(NO)c1ccc(NC(=O)N2CCC(N3C(=O)[C@H](c4ccccc4)[C@H]3c3ccccc3)CC2)cc1 (racemic) | – |
